Reference: ChEMBL document CHEMBL1139470, “Benzophenone-based farnesyltransferase inhibitors with high activity against Trypanosoma cruzi” (J Med Chem, 2005)

Columns and labels:
Trypanosoma cruzi = assay: Inhibition of Trypanosoma cruzi Tulahuen in BALB/c mouse blood; type: functional
Method in brief: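 Trypomastigote lysis assay: mouse blood (from infected BALB/c, cardiac puncture) holding 5 × 10^4 bloodstream trypomastigotes per well, compound added from 10 mM DMSO stock diluted in BHI; DMSO controls (final 1/1000). 24 h at 4 °C, then microscopic counting at 400×. Triplicates, experiments repeated 3–4 times; lysis relative to control; LC50 = minimal concentration lysing 50%.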

[1] = Cytotoxicity against HeLa cells after 72 hrs; type: cell-based; details: human
Method in brief: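 HeLa cells grown in RPMI 1640 with 10% heat-inactivated FBS and gentamicin, then harvested in log phase by trypsinization. About 10 000 cells/well were preincubated 48 h before compound addition (10 mM DMSO stock diluted 1:200 in medium). Cells were exposed 72 h at 37 °C, 5% CO2, fixed with glutaraldehyde and stained with methylene blue. Stain was eluted with HCl and OD read at 660 nm to give CC50.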

[2] = Inhibition of Saccharomyces cerevisiae FTase
Vero [3] = assay: Effect on Vero cell morphology at 100 uM; type: functional, cell-based; details: Chlorocebus sabaeus
Method in brief: (§1)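 Vero cells cultured in RPMI 1640 with 5% heat-inactivated FBS. 10^4 cells/well were incubated with compound at 37 °C, 5% CO2, in triplicate per concentration. DMSO was the diluent at a final 1/1000, and DMSO-only wells served as control. Toxicity was judged by cell morphology and confluent growth.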

Mus musculus [4] = assay: Survival of BALB/c mouse infected with Trypanosoma cruzi trypomastigotes at 6.4 mg/kg/day relative to control; type: functional
Method in brief: (§2)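 Male BALB/c mice, 60 days old, infected intraperitoneally with 500 bloodstream trypomastigotes (groups of five; untreated infected controls, six). Oral dosing (25 µL) from 30 min post-infection, five times weekly, 39 doses total (21 at 3.2 mg/kg/day). Control mice got physiological solution. Parasitemia checked by tail-blood microscopy twice weekly. Survival recorded to day 115 pi.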

Mus musculus [5] = assay: Survival of BALB/c mouse infected with Trypanosoma cruzi trypomastigotes at 3.2 mg/kg/day relative to control; type: functional; method in brief: as §2
Vero [6] = assay: Cytotoxicity against Vero cells at 100 uM; type: cell-based; details: chlorocebus sabaeus; method in brief: as §1
Mus musculus [7] = assay: Survival of BALB/c mouse infected with Trypanosoma cruzi trypomastigotes at 7 mg/kg/day relative to control; type: functional; method in brief: as §2

| Structure (SMILES) | LC50 (Trypanosoma cruzi) [µM] | CC50 at 72 h [1] [µM] | IC50 [2] [µM] | further results |
| --- | --- | --- | --- | --- |
| Cc1ccc(CC(=O)Nc2ccc(NC(=O)/C=C/c3ccc(-c4ccc([N+](=O)[O-])cc4)o3)cc2C(=O)c2ccccc2)cc1 | > 100 | > 85 | 0.035 | – |
| CSCC[C@@H](N)C(=O)Nc1ccc(NC(=O)/C=C/c2ccc(-c3ccc([N+](=O)[O-])cc3)o2)cc1C(=O)c1ccccc1 | > 10 | > 81 | 0.5 | – |
| CSCC[C@H](N)C(=O)Nc1ccc(NC(=O)/C=C/c2ccc(-c3ccc([N+](=O)[O-])cc3)o2)cc1C(=O)c1ccccc1 | > 10 | > 81 | 1.77 | – |
| N[C@@H](Cc1ccccc1)C(=O)Nc1ccc(NC(=O)/C=C/c2ccc(-c3ccc([N+](=O)[O-])cc3)o2)cc1C(=O)c1ccccc1 | > 10 | > 79 | 0.003 | – |
| N[C@H](Cc1ccccc1)C(=O)Nc1ccc(NC(=O)/C=C/c2ccc(-c3ccc([N+](=O)[O-])cc3)o2)cc1C(=O)c1ccccc1 | 0.001 | > 78 | 0.116 | Activity (Vero [3]): Non-toxic; survival at 6.4 mg/kg/day (Mus musculus [4]): 80%; survival at 3.2 mg/kg/day (Mus musculus [5]): 0%; Activity (Vero [6]): Non-toxic |
| CN1CCN(C(C(=O)Nc2ccc(NC(=O)/C=C/c3ccc(-c4ccc([N+](=O)[O-])cc4)o3)cc2C(=O)c2ccccc2)c2ccccc2)CC1 (configuration not stated) | 10 | 37 | 0.01 | – |
| CC(C)C[C@H](N)C(=O)Nc1ccc(NC(=O)/C=C/c2ccc(-c3ccc([N+](=O)[O-])cc3)o2)cc1C(=O)c1ccccc1 | 1 | > 83 | 0.36 | – |
| O=C(/C=C/c1ccc(-c2ccc([N+](=O)[O-])cc2)o1)Nc1ccc(NC(=O)C(c2ccccc2)N2CCN(Cc3ccccc3)CC2)c(C(=O)c2ccccc2)c1 (configuration not stated) | 50 | – | 0.66 | – |
| O=C(/C=C/c1ccc(-c2ccc([N+](=O)[O-])cc2)o1)Nc1ccc(NC(=O)Cc2ccc(C(F)(F)F)cc2)c(C(=O)c2ccccc2)c1 | 50 | > 57 | 0.026 | – |
| N[C@H](C(=O)Nc1ccc(NC(=O)/C=C/c2ccc(-c3ccc([N+](=O)[O-])cc3)o2)cc1C(=O)c1ccccc1)c1ccccc1 | > 50 | > 80 | 0.046 | – |
| O=C(/C=C/c1ccc(-c2ccc([N+](=O)[O-])cc2)o1)Nc1ccc(NC(=O)C(c2ccccc2)N2CCOCC2)c(C(=O)c2ccccc2)c1 (configuration not stated) | 50 | > 76 | 0.66 | – |
| N[C@@H](Cc1c[nH]c2ccccc12)C(=O)Nc1ccc(NC(=O)/C=C/c2ccc(-c3ccc([N+](=O)[O-])cc3)o2)cc1C(=O)c1ccccc1 | 10 | – | 0.58 | – |
| O=C(/C=C/c1ccc(-c2ccc([N+](=O)[O-])cc2)o1)Nc1ccc(NC(=O)C(c2ccccc2)N2CCN(C3CCCCC3)CC2)c(C(=O)c2ccccc2)c1 (configuration not stated) | 1 | 42 | 0.34 | – |
| CN1CCN(C(C(=O)Nc2ccc(NC(=O)/C=C/c3ccc(-c4ccc([N+](=O)[O-])cc4)o3)cc2C(=O)c2ccccc2)c2ccc(Cl)cc2)CC1 (configuration not stated) | 10 | 38.6 | 0.125 | – |
| NC(C(=O)Nc1ccc(NC(=O)/C=C/c2ccc(-c3ccc([N+](=O)[O-])cc3)o2)cc1C(=O)c1ccccc1)c1ccc(C(F)(F)F)cc1 (configuration not stated) | 10 | – | 0.017 | – |
| CCN1CCN(C(C(=O)Nc2ccc(NC(=O)/C=C/c3ccc(-c4ccc([N+](=O)[O-])cc4)o3)cc2C(=O)c2ccccc2)c2ccccc2)CC1 (configuration not stated) | > 50 | – | > 10 | – |
| CC(C)C[C@@H](N)C(=O)Nc1ccc(NC(=O)/C=C/c2ccc(-c3ccc([N+](=O)[O-])cc3)o2)cc1C(=O)c1ccccc1 | 0.1 | 47.8 | 0.5 | – |

| Structure (SMILES) | LC50 (Trypanosoma cruzi) [µM] | CC50 at 72 h [1] [µM] | IC50 [2] [µM] | further results |
| --- | --- | --- | --- | --- |
| N[C@@H](C(=O)Nc1ccc(NC(=O)/C=C/c2ccc(-c3ccc([N+](=O)[O-])cc3)o2)cc1C(=O)c1ccccc1)c1ccccc1 | > 50 | > 80 | 0.008 | – |
| O=C(/C=C/c1ccc(-c2ccc([N+](=O)[O-])cc2)o1)Nc1ccc(NC(=O)C(c2ccccc2)N2CCN(c3ccccc3)CC2)c(C(=O)c2ccccc2)c1 (configuration not stated) | > 50 | – | 0.3 | – |
| N[C@H](Cc1ccc(Cl)cc1)C(=O)Nc1ccc(NC(=O)/C=C/c2ccc(-c3ccc([N+](=O)[O-])cc3)o2)cc1C(=O)c1ccccc1 | > 10 | > 74.5 | 0.07 | – |
| O=C1CCN(C(C(=O)Nc2ccc(NC(=O)/C=C/c3ccc(-c4ccc([N+](=O)[O-])cc4)o3)cc2C(=O)c2ccccc2)c2ccccc2)CC1 (configuration not stated) | 1 | – | – | – |
| O=C(/C=C/c1ccc(-c2ccc([N+](=O)[O-])cc2)o1)Nc1ccc(NC(=O)C(c2ccccc2)N2CCCCC2)c(C(=O)c2ccccc2)c1 (configuration not stated) | 50 | – | 0.455 | – |
| CC(C)(C)OC(=O)NC(C(=O)Nc1ccc(NC(=O)/C=C/c2ccc(-c3ccc([N+](=O)[O-])cc3)o2)cc1C(=O)c1ccccc1)c1ccc(C(F)(F)F)cc1 (configuration not stated) | 50 | – | 0.008 | – |
| CC[C@H](C)[C@H](N)C(=O)Nc1ccc(NC(=O)/C=C/c2ccc(-c3ccc([N+](=O)[O-])cc3)o2)cc1C(=O)c1ccccc1 | 0.1 | > 83 | 0.15 | – |
| CC(C)(C)OC(=O)NC(Cc1ccc(C(F)(F)F)cc1)C(=O)Nc1ccc(NC(=O)/C=C/c2ccc(-c3ccc([N+](=O)[O-])cc3)o2)cc1C(=O)c1ccccc1 (configuration not stated) | > 50 | – | 0.285 | – |
| NC(Cc1ccc(C(F)(F)F)cc1)C(=O)Nc1ccc(NC(=O)/C=C/c2ccc(-c3ccc([N+](=O)[O-])cc3)o2)cc1C(=O)c1ccccc1 (configuration not stated) | 50 | – | 0.095 | – |
| CC(C)NC(=O)CN1CCN(C(C(=O)Nc2ccc(NC(=O)/C=C/c3ccc(-c4ccc([N+](=O)[O-])cc4)o3)cc2C(=O)c2ccccc2)c2ccccc2)CC1 (configuration not stated) | > 50 | – | 0.34 | – |
| CCc1ccc(-c2ccc(/C=C/C(=O)Nc3ccc(NC(=O)Cc4ccc(C)cc4)c(C(=O)c4ccccc4)c3)o2)cc1 | 50 | – | 0.09 | – |
| O=C(/C=C/c1ccc(-c2ccc([N+](=O)[O-])cc2)o1)Nc1ccc(NC(=O)C(c2ccccc2)N2CCN(CCO)CC2)c(C(=O)c2ccccc2)c1 (configuration not stated) | 10 | 71 | 0.43 | – |
| CCCN1CCN(C(C(=O)Nc2ccc(NC(=O)/C=C/c3ccc(-c4ccc([N+](=O)[O-])cc4)o3)cc2C(=O)c2ccccc2)c2ccccc2)CC1 (configuration not stated) | 0.01 | 68 | 0.125 | Activity (Vero [3]): Non-toxic; survival at 7 mg/kg/day (Mus musculus [7]): 60%; Activity (Vero [6]): Non-toxic |
| NC(C(=O)Nc1ccc(NC(=O)/C=C/c2ccc(-c3ccc([N+](=O)[O-])cc3)o2)cc1C(=O)c1ccccc1)c1ccc(F)cc1 (configuration not stated) | 50 | > 78 | 0.025 | – |
| N[C@@H](Cc1ccc(Cl)cc1)C(=O)Nc1ccc(NC(=O)/C=C/c2ccc(-c3ccc([N+](=O)[O-])cc3)o2)cc1C(=O)c1ccccc1 | 1 | > 74.5 | 0.06 | – |
| Cc1ccc(CC(=O)Nc2ccc(NC(=O)/C=C/c3ccc(-c4ccc(S(C)(=O)=O)cc4)o3)cc2C(=O)c2ccccc2)cc1 | 50 | – | 0.03 | – |
